≈ marks a conversion by molar mass, not a printed value.
Assays:
[1] = test system: J774; experiment: Selectivity index, ratio of IC50 for COX1-mediated PGE2 production to IC50 for COX2-mediated PGE2 production in mouse J774 cells; format: cell-based
Procedure, shortened: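 Ratio of the COX-1 IC50 to the COX-2 IC50, both from PGE2 RIA in J774 cells. For COX-1, cells were given compound for 15 min, then 15 μM arachidonic acid for 30 min; lower concentrations (0.01–1 μM) were tested when warranted. For COX-2, cells were given LPS 10 µg/mL for 24 h with compound at 0.01–10 μM. IC50 came from a sigmoidal variable-slope fit.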

[2] = target: T1, Prostaglandin G/H synthase 2 (Mus musculus, UniProt Q05769); experiment: Inhibition of COX2-mediated PGE2 production in LPS-induced mouse J774 cells by radioimmunoassay; format: cell-based
T1 sequence (Q05769 whole entry): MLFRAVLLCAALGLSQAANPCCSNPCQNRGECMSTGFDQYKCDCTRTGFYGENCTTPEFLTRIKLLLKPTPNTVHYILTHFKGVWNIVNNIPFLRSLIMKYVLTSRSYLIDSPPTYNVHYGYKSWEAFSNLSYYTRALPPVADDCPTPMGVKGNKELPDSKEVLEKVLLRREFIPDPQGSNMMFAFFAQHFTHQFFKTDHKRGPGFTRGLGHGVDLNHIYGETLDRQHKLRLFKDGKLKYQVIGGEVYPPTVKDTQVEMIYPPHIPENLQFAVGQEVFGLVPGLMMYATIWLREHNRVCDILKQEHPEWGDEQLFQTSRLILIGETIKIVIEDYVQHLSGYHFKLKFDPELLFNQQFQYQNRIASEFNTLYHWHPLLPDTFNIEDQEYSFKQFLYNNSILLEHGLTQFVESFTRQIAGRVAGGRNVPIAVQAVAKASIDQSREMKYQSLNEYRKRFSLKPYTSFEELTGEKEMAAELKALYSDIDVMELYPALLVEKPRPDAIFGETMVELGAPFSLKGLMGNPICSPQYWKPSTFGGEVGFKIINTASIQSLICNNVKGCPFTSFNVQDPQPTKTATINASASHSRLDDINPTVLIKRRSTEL
Procedure, shortened: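 J774 murine macrophages stimulated 24 h with E. coli LPS (10 µg/mL) to induce COX-2, with or without compound (0.01–10 μM). Supernatant PGE2 measured by RIA; percent inhibition against controls. Triplicate wells, mean of three experiments; IC50 from sigmoidal variable-slope fit.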

[3] = target: T2, Prostaglandin G/H synthase 1 (Mus musculus) (UniProt P22437); experiment: Inhibition of COX1-mediated PGE2 production in mouse J774 cells at 10 uM preincubated for 15 mins measured after 30 mins by radioimmunoassay relative to control; format: cell-based
T2 sequence (whole entry): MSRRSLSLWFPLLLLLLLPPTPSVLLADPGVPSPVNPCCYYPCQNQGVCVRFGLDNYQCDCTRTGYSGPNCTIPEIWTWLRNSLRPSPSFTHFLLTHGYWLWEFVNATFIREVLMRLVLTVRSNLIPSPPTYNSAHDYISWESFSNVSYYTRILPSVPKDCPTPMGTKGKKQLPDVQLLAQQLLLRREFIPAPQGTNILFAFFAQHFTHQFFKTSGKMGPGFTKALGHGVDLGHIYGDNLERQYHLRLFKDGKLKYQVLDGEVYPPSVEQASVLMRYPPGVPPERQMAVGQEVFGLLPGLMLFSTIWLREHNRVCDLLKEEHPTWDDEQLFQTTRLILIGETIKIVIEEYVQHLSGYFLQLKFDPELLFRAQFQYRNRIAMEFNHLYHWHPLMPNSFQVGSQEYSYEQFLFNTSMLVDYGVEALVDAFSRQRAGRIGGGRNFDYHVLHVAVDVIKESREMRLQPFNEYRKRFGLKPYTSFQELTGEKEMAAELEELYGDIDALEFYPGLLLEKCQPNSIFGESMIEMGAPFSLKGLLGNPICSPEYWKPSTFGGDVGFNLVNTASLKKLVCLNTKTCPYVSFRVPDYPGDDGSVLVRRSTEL
Procedure, shortened: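 Murine J774 macrophages in DMEM with 10% FBS, glutamine, HEPES, pyruvate and antibiotics, adhered 2 h at 37 °C in 5% CO2. Medium was refreshed, cells were pretreated with compound for 15 min, then given 15 μM arachidonic acid for 30 min at 37 °C. PGE2 in supernatant was measured by RIA as % inhibition versus control, triplicate wells, mean of three experiments.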

[4] = target: T3, Prostaglandin G/H synthase 1 (Mus musculus, UniProt P22437); experiment: Inhibition of COX1-mediated PGE2 production in mouse J774 cells preincubated for 15 mins measured after 30 mins by radioimmunoassay; format: cell-based
T3 sequence (P22437 whole entry): T2 sequence (whole entry)
Procedure, shortened: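 Murine J774 macrophages in DMEM/10% FBS, adhered 2 h at 37 °C. […] Supernatant PGE2 measured by RIA. Triplicate wells, mean of three experiments; IC50 by sigmoidal variable-slope fit.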

[5] = target: T4, Prostaglandin G/H synthase 2 (Mus musculus) (UniProt Q05769); experiment: Inhibition of COX2-mediated PGE2 production in LPS-induced mouse J774 cells by radioimmunoassay relative to control; format: cell-based; set-up: concentration or dose not given beside the values; conditions: concentration not given here
T4 sequence (whole entry): T1 sequence (Q05769 whole entry)
Procedure, shortened: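 J774 cells, cultured as for the COX-1 assay, were stimulated 24 h with E. coli LPS (10 µg/mL) to induce COX-2, with or without compound at 0.01–10 μM. Supernatant PGE2 was measured by RIA as % inhibition versus control, triplicate wells, mean of three experiments. IC50 came from a sigmoidal variable-slope dose-response fit.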

[6] = test system: Rattus norvegicus; experiment: Antiinflammatory activity in rat assessed as reduction of carrageenan-induced paw pressure at 40 mg/kg, po after 60 mins post carrageenan-challenge; format: functional; set-up: scale not given: the % may be the effect or the level left
Procedure, shortened: (§1)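 Rats (Sprague-Dawley or Wistar, 150-200 g) received intraplantar carrageenan 4 h before testing, then oral compound or CMC vehicle. Paw-pressure threshold read before treatment and at 15, 30, 45 and 60 min after treatment, compared with saline and carrageenan controls.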

[7] = test system: Liver; experiment: Induction of nitrite/nitrate production in Wistar rat liver homogenates at 1 mM; format: functional, tissue-based; conditions: TDE = time-dependent effect
Procedure, shortened: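 Liver from male Wistar rats (250–350 g), perfused with cold buffer (pH 7.4), homogenized 1:5 w/v. Homogenate in K2HPO4/EDTA buffer pH 7.4 with 1 mM glutathione, NADH and NADPH at 37 °C; compound added from DMSO at 1 mM final. Aliquots at 5-120 min into H2SO4/KI; quantified against sodium nitrite calibration.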

[8] = test system: Rattus norvegicus; experiment: Antiinflammatory activity in rat assessed as reduction of carrageenan-induced paw pressure at 40 mg/kg, po after 30 mins post carrageenan-challenge; format: functional; set-up: scale not given: the % may be the effect or the level left; procedure, shortened: as §1
[9] = test system: Rattus norvegicus; experiment: Antiinflammatory activity in rat assessed as reduction of carrageenan-induced paw pressure at 20 mg/kg, po after 30 mins post carrageenan-challenge; format: functional; set-up: scale not given: the % may be the effect or the level left; procedure, shortened: as §1
[10] = Solubility of the compound in PBS buffer at pH 7.4 by HPLC analysis; format: physicochemical
Procedure, shortened: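 20 mM DMSO stocks diluted 1:100 into 0.01 M PBS pH 7.4 in duplicate wells of a solubility filter plate, shaken 90 min at 300 rpm. Seven-point calibration standards from 1 to 200 μM.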

[11] = test system: Rattus norvegicus; experiment: Antiinflammatory activity in rat assessed as reduction of carrageenan-induced paw pressure at 40 mg/kg, po after 45 mins post carrageenan-challenge; format: functional; set-up: scale not given: the % may be the effect or the level left; procedure, shortened: as §1
[12] = test system: Rattus norvegicus; experiment: Antiinflammatory activity in rat assessed as reduction of carrageenan-induced oedema in right hind paw at 40 mg/kg, po after 4 hrs post carrageenan-challenge; format: functional; set-up: scale not given: the % may be the effect or the level left
Procedure, shortened: (§2)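 Sprague-Dawley or Wistar rats (150-200 g). Carrageenan injected intraplantar; oral treatment with test compound or CMC vehicle. Right hind paw volume measured 4 h after carrageenan and compared with saline- and carrageenan-treated controls.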

[13] = test system: Rattus norvegicus; experiment: Antiinflammatory activity in rat assessed as reduction of carrageenan-induced paw pressure at 20 mg/kg, po after 15 mins post carrageenan-challenge; format: functional; set-up: scale not given: the % may be the effect or the level left; procedure, shortened: as §1
[14] = test system: Mus musculus; experiment: Analgesic activity in Swiss albino mouse assessed as reduction of acetic acid-induced writhing at 42 nmol/kg, po after 5 mins; format: functional; set-up: scale not given: the % may be the effect or the level left
Procedure, shortened: (§3)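 Male Swiss albino mice (23-25 g), standard diet and water ad libitum, 23 ± 1 °C, 12 h light/dark cycle. Test compound given orally; 0.6% acetic acid (10 mL/kg) injected ip. Stretching movements counted for 10 min, beginning 5 min after administration.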

[15] = test system: Rattus norvegicus; experiment: Antiinflammatory activity in rat assessed as reduction of carrageenan-induced paw pressure at 20 mg/kg, po after 60 mins post carrageenan-challenge; format: functional; set-up: scale not given: the % may be the effect or the level left; procedure, shortened: as §1
[16] = test system: Rattus norvegicus; experiment: Antiinflammatory activity in rat assessed as reduction of carrageenan-induced oedema in right hind paw at 20 mg/kg, po after 4 hrs post carrageenan-challenge; format: functional; set-up: scale not given: the % may be the effect or the level left; procedure, shortened: as §2
[17] = Solubility of the compound in simulated gastric fluid without pepsin at pH 1.5 by HPLC analysis; format: physicochemical
Procedure, shortened: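 Compound from 20 mM DMSO stock diluted 1:100 into 0.05 M simulated gastric fluid without pepsin (pH 1.5 with HCl), duplicate wells on a solubility filter plate, shaken 90 min at 300 rpm. Seven-point calibration standards from 1 to 200 μM.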

[18] = test system: Mus musculus; experiment: Analgesic activity in Swiss albino mouse assessed as reduction of acetic acid-induced writhing at 21 nmol/kg, po after 5 mins; format: functional; set-up: scale not given: the % may be the effect or the level left; procedure, shortened: as §3
[19] = test system: Rattus norvegicus; experiment: Antiinflammatory activity in rat assessed as reduction of carrageenan-induced paw pressure at 20 mg/kg, po after 45 mins post carrageenan-challenge; format: functional; set-up: scale not given: the % may be the effect or the level left; procedure, shortened: as §1
[20] = test system: Rattus norvegicus; experiment: Antiinflammatory activity in rat assessed as reduction of carrageenan-induced paw pressure at 40 mg/kg, po after 15 mins post carrageenan-challenge; format: functional; set-up: scale not given: the % may be the effect or the level left; procedure, shortened: as §1
[21] = test system: Mus musculus; experiment: Analgesic activity in Swiss albino mouse assessed as reduction of acetic acid-induced writhing at 84 nmol/kg, po after 5 mins; format: functional; set-up: scale not given: the % may be the effect or the level left; procedure, shortened: as §3
[22] = test system: Mus musculus; experiment: Analgesic activity in Swiss albino mouse assessed as reduction of acetic acid-induced writhing at 40.8 nmol/kg, po after 5 mins; format: functional; set-up: scale not given: the % may be the effect or the level left; procedure, shortened: as §3
[23] = test system: Mus musculus; experiment: Analgesic activity in Swiss albino mouse assessed as reduction of acetic acid-induced writhing at 81.6 nmol/kg, po after 5 mins; format: functional; set-up: scale not given: the % may be the effect or the level left; procedure, shortened: as §3

IC50 [2] [µM]	inhibition [3] [%]	IC50 [4] [µM]	inhibition [5] [%]	solubility [10] [µM]	solubility [17] [µM]	SMILES	Ratio IC50 [1]	Activity [6] [%]	Activity [8] [%]	Activity [11] [%]	Activity [12] [%]	Activity [20] [%]	further results
0.76	23	> 10	100			Cc1c(C(N)C(=O)OCCCO)cc(-c2ccc(S(C)(=O)=O)cc2)n1-c1ccc(F)cc1 (stereo not given)	> 13.2						
1.5	23	> 10	100			Cc1c(C(N)C(=O)OCCCCO)cc(-c2ccc(S(C)(=O)=O)cc2)n1-c1cccc(F)c1 (stereo not given)	> 6.67						
1.51	5	> 10	100			Cc1c(C(N)C(=O)OCCCO[N+](=O)[O-])cc(-c2ccc(S(C)(=O)=O)cc2)n1-c1cccc(F)c1 (stereo not given)	> 6.62						
				1.6 (≈ 0.762 µg/mL)	< 1	Cc1c(CC(=O)OCCO[N+](=O)[O-])cc(-c2ccc(S(C)(=O)=O)cc2)n1-c1cccc(F)c1		23	80	60	40	50	Activity [7]: tde; Activity [9]: 35%; Activity [13]: 18%; Activity [14]: 48.8%; Activity [15]: 10%; Activity [16]: 17%; Activity [18]: 30.8%; Activity [19]: 29%
				1.1 (≈ 0.54 µg/mL)	< 1	Cc1c(CC(=O)OCCCO[N+](=O)[O-])cc(-c2ccc(S(C)(=O)=O)cc2)n1-c1cccc(F)c1		17	41	40	35	40	Activity [21]: 71.2%; Activity [22]: 23.3%; Activity [23]: 26.4%
